The nature of data set [1]: Antiinflammatory activity in human SW1353 cells assessed as inhibition of PMA-induced NF-kappaB activity incubated for 30 mins prior to PMA challenge measured after 8 hrs by luciferase reporter gene assay. The format is cell-based. The essentials: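 SW1353 cells in DMEM/F12 with 10% FBS, electroporated with NF-κB luciferase plasmid (160 V, one 70-ms pulse), plated at 1.25 × 10⁵ cells/well. After 24 h, graded compound concentrations added 30 min before PMA 70 ng/mL, then 8 h incubation. Luciferase read-out, % inhibition versus vehicle, IC50 from dose curves. Sp-1 reporter served as nonspecific control.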
On the technique in general: Reporter assays use an easily measured gene product as a stand-in for the process of interest.

Data set [2] is described as follows: Cytotoxicity against pig LLC-PK11 cells up to 25 ug/ml after 48 hrs by neutral red assay relative to control. The format is cell-based, Sus scrofa. To be noted: llc-pk11, 48 h. Summed up: (§1)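 Cells grown in RPMI-1640 with 10% bovine calf serum and amikacin at 37 °C, 5% CO2. Seeded at 25,000 cells/well and grown 24 h, then exposed 48 h to samples diluted in serum-free medium. Viability by Neutral Red; % decrease vs vehicle; IC50 from dose curves. Triplicate runs, mean reported; doxorubicin as positive control.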

Another data set concerns Vero. Nature of the data set: Cytotoxicity against African green monkey Vero cells up to 25 ug/ml after 48 hrs by neutral red assay relative to control. The format is cell-based. The conditions noted are these: chlorocebus sabaeus. Summed up:
as §1

In another data set the test system is SK-OV-3. Nature of the data set: Cytotoxicity against human SKOV3 cells up to 25 ug/ml after 48 hrs by neutral red assay relative to control. The format is cell-based. To be noted: sk-ov-3, 48 h. The essentials: as §1
Data set [3] has as its system BT-549. Nature of the data set: Cytotoxicity against human BT549 cells up to 25 ug/ml after 48 hrs by neutral red assay relative to control. The format is cell-based. To be noted: bt-549, 48 h. The essentials:
as §1

The test system of another data set is KB. Nature of the data set: Cytotoxicity against human KB cells up to 25 ug/ml after 48 hrs by neutral red assay relative to control. It is filed as cell-based. The essentials:
as §1

For data set [4], the system named is SK-MEL. Nature of the data set: Cytotoxicity against human SK-MEL cells up to 25 ug/ml after 48 hrs by neutral red assay relative to control. It is filed as cell-based. The essentials:
as §1

Data set [5] addresses T1, Nitric oxide synthase, inducible (Mus musculus) (UniProt P29477).
T1 sequence (whole entry): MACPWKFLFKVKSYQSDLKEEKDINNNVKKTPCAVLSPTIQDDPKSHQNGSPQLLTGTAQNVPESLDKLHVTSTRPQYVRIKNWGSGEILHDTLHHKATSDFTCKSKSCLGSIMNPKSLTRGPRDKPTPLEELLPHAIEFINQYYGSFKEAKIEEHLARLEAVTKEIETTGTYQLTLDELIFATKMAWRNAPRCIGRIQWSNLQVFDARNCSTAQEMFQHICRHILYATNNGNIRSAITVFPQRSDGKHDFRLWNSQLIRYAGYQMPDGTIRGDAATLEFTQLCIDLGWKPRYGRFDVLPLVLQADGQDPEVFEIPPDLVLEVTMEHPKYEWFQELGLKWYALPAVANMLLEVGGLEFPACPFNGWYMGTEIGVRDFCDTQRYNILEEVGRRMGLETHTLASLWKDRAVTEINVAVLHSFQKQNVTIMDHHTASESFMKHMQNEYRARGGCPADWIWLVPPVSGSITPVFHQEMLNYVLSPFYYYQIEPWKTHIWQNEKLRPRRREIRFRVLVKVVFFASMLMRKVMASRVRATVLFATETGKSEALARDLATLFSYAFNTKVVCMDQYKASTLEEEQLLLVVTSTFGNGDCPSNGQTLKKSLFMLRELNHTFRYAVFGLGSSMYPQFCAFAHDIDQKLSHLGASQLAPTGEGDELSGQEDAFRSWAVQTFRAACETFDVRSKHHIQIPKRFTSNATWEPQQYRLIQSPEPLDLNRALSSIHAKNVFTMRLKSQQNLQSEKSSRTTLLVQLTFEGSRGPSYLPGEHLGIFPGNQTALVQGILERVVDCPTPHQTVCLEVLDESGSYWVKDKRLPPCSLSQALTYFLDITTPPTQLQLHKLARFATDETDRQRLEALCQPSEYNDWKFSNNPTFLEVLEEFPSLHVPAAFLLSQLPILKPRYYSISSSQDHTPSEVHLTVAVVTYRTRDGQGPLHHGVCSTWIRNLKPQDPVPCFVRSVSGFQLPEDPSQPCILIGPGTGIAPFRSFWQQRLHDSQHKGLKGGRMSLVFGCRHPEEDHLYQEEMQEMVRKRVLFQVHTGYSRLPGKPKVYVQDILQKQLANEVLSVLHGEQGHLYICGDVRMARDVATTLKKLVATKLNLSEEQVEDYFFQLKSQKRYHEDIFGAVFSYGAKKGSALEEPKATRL
Put plainly: Antiinflammatory activity in mouse RAW264.7 cells assessed as inhibition of LPS-induced iNOS activity up to 25 ug/ml incubated for 30 mins prior to LPS challenge measured after 24 hrs by Griess assay. The format is cell-based. Summed up: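 RAW264.7 macrophages seeded at 50,000 cells/well and grown 24 h to ≥75% confluency. Compounds in serum-free medium added 30 min before LPS (5 μg/mL), then 24 h incubation. Nitrite in the supernatant measured with Griess reagent.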
For orientation: Nitrite, measured by Griess reagent, commonly stands in for NO production.

The next data set deals with SW1353. Put plainly: Antiinflammatory activity in human SW1353 cells assessed as inhibition of PMA-induced NF-kappaB activity up to 25 ug/ml incubated for 30 mins prior to PMA challenge measured after 8 hrs by luciferase reporter gene assay. The format is cell-based. The essentials: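 SW1353 chondrosarcoma cells grown in DMEM/F12 with 10% FBS at 37 °C, 5% CO2. Cells electroporated with an NF-κB luciferase plasmid (50 μg/mL, 160 V, one 70-ms pulse) and plated at 1.25 × 10⁵ cells/well. After 24 h, compound was added 30 min before PMA (70 ng/mL), then 8 h incubation. Luciferase read-out as % inhibition vs vehicle; IC50 from dose curves. Sp-1 served as a counter-screen.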

In data set [6] the test system is BT-549. Nature of the data set: Cytotoxicity against human BT549 cells after 48 hrs by neutral red assay relative to control. To be noted: BT-549, 48 h. The format is cell-based. Summed up: (§2)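 Cells grown in RPMI-1640 with 10% bovine calf serum and amikacin at 37°C, 5% CO₂. Seeded 25,000 cells/well, grown 24 h, then exposed to compounds diluted in serum-free medium for 48 h. Viability by Neutral Red uptake, % decrease versus vehicle control. IC50 from dose curves, triplicate means. Doxorubicin positive control.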

The subject of data set [7] is SK-MEL. Nature of the data set: Cytotoxicity against human SK-MEL cells after 48 hrs by neutral red assay relative to control. It is filed as cell-based. Summed up: as §2

The values that follow come from ChEMBL document CHEMBL3596194, “Design, synthesis and biological evaluation of bivalent benzoxazolone and benzothiazolone ligands as potential anti-inflammatory/analgesic agents” (Bioorg Med Chem, 2015).

Structures are written as SMILES. Calls of active or inactive are those of the source. No cut-off for these calls is given here.

Take `O=c1oc2ccccc2n1CCCCCCN1CCN(CCn2c(=O)oc3ccccc32)CC1`: the IC50 – broadly, the concentration that gives 50% inhibition – in data set [1] is 3.07 µM. In addition, the Activity result (in [2]; in the data set with Vero; with SK-OV-3; in the data set on BT-549 [3]; with KB; in the data set on SK-MEL [4]) was “Non-toxic” throughout.
In the case of `O=c1oc2ccccc2n1CCCN1CCN(CCn2c(=O)oc3ccccc32)CC1`, the inhibition entry (in [5]; with SW1353) was “inactive” each time. Moreover, the Activity result (in data set [2]; with Vero; in the data set on SK-OV-3; in the data set on BT-549 [3]; with KB; in the data set with SK-MEL [4]) was “Non-toxic” in each case.
Regarding `O=c1oc2ccccc2n1CCCCCCN1CCN(CCCn2c(=O)oc3ccccc32)CC1`, the inhibition result in the data set with SW1353 is “inactive”. Moreover, the Activity result (in data set [2]; in the data set on Vero; in the data set on SK-OV-3; with BT-549 [3]; with KB; in the data set with SK-MEL [4]) was “Non-toxic” in each case.
For `O=c1sc2ccccc2n1CCCCN1CCN(CCCCn2c(=O)sc3ccccc32)CC1`, in [5], the inhibition result is “inactive”. In [1], the 50% inhibitory concentration (IC50) turned out to be 2.28 µM. The Activity entry (in data set [2]; with Vero; in the data set on SK-OV-3; with BT-549 [3]; with KB; in the data set with SK-MEL [4]) was “Non-toxic” each time.
Take `O=c1sc2ccccc2n1CCN1CCN(CCn2c(=O)sc3ccccc32)CC1`: the inhibition result (in [5]; in the data set with SW1353) was “inactive” throughout. Further, the Activity result (in [2]; with Vero; in the data set with SK-OV-3; in the data set on BT-549 [3]; with KB; in the data set on SK-MEL [4]) was “Non-toxic” in each case.
As to `O=c1sc2ccccc2n1CCCCCCN1CCN(CCCn2c(=O)sc3ccccc32)CC1`, the concentration for half-maximal inhibition (IC50) came to 2.4 µM in data set [1], 25 µM in the data set with BT-549 [6] and 12 µM in the data set with SK-MEL [7]. Also, the Activity entry (in data set [2]; in the data set on Vero; with SK-OV-3; in the data set with KB) was “Non-toxic” in each case.
For the compound `O=c1sc2ccccc2n1CCCCCCN1CCN(CCn2c(=O)sc3ccccc32)CC1`, the IC50 in [1] turned out to be 2.95 µM; in the data set with BT-549 [6], 25 µM; in the data set with SK-MEL [7], 25 µM. In addition, the Activity result (in data set [2]; in the data set on Vero; in the data set on SK-OV-3; in the data set on KB) was “Non-toxic” each time.
With `O=c1oc2ccccc2n1CCCN1CCN(CCCn2c(=O)oc3ccccc32)CC1`, the inhibition entry in data set [5] was “inactive”. The IC50 in data set [1] turned out to be 4.91 µM. Moreover, the Activity result (in data set [2]; with Vero; with SK-OV-3; with BT-549 [3]; in the data set on KB; with SK-MEL [4]) was “Non-toxic” each time.
For the compound `O=c1oc2ccccc2n1CCCCCCN1CCN(CCCCCn2c(=O)oc3ccccc32)CC1`, the IC50 came out at 1.4 µM in [1], 22.5 µM in the data set with BT-549 [6] and 23 µM in the data set with SK-MEL [7]. The Activity entry (in data set [2]; in the data set with Vero; in the data set with SK-OV-3; in the data set with KB) was “Non-toxic” each time.
As to `O=c1sc2ccccc2n1CCCCCN1CCN(CCCn2c(=O)sc3ccccc32)CC1`, the half-maximal inhibitory concentration (IC50) in data set [1] amounted to 1.46 µM; in the data set with BT-549 [6] it was 14 µM; with SK-MEL [7], 16.8 µM. Further, the Activity entry (in [2]; in the data set with Vero; in the data set on SK-OV-3; in the data set on KB) was “Non-toxic” in each case.
`O=c1oc2ccccc2n1CCCCCN1CCN(CCCn2c(=O)oc3ccccc32)CC1`: in the data set on SW1353, the inhibition result is “inactive”. Moreover, the Activity result (in data set [2]; in the data set with Vero; in the data set on SK-OV-3; in the data set on BT-549 [3]; with KB; in the data set on SK-MEL [4]) was “Non-toxic” each time.
For `O=c1oc2ccccc2n1CCCCCCN1CCN(CCCCn2c(=O)oc3ccccc32)CC1`, the IC50 in [1] was 1.24 µM. Also, the Activity result (in [2]; in the data set on Vero; with SK-OV-3; in the data set with BT-549 [3]; in the data set with KB; in the data set on SK-MEL [4]) was “Non-toxic” each time.
Turning to `O=c1oc2ccccc2n1CCCCCCN1CCN(CCCCCCn2c(=O)oc3ccccc32)CC1`, the inhibition entry with SW1353 is “inactive”. The Activity result (in data set [2]; in the data set with Vero; in the data set on SK-OV-3; in the data set with KB) was “Non-toxic” in each case. The IC50 worked out at 18.5 µM in the data set on BT-549 [6] and 21.3 µM with SK-MEL [7].
Regarding `C=C1C(=O)O[C@@H]2[C@H]3O[C@]3(C)CC/C=C(\C)CC[C@@H]12`, the half-inhibitory concentration (IC50) in data set [1] worked out at 2.57 µM.
Take `O=c1sc2ccccc2n1CCCCCN1CCN(CCCCn2c(=O)sc3ccccc32)CC1`: the half-maximal inhibitory concentration (IC50) in data set [1] stood at 1.18 µM; in the data set on BT-549 [6] it was 22.1 µM; in the data set with SK-MEL [7] it was 17.5 µM. The Activity entry (in data set [2]; with Vero; in the data set on SK-OV-3; in the data set with KB) was “Non-toxic” each time.
As for `O=c1oc2ccccc2n1CCCCCN1CCN(CCn2c(=O)oc3ccccc32)CC1`, the Activity entry (in [2]; with Vero; in the data set with SK-OV-3; in the data set on BT-549 [3]; with KB; in the data set on SK-MEL [4]) was “Non-toxic” throughout.
